By Ki is commonly meant the equilibrium dissociation constant of an inhibitor or competing ligand from its target.

Among the data in ChEMBL document CHEMBL1140571, “New 1,8-naphthyridine and quinoline derivatives as CB2 selective agonists” (Bioorg Med Chem Lett, 2007) are Ki, Ratio Ki and Activity values, retold here.

The structures appear in SMILES notation.

Data set [1] deals with Cannabinoid receptor 1 (Homo sapiens, UniProt P21554). The data set is described as follows: biochemical. It is filed as cell-based, HEK293.
Cannabinoid receptor 1, sequence (P21554 whole entry): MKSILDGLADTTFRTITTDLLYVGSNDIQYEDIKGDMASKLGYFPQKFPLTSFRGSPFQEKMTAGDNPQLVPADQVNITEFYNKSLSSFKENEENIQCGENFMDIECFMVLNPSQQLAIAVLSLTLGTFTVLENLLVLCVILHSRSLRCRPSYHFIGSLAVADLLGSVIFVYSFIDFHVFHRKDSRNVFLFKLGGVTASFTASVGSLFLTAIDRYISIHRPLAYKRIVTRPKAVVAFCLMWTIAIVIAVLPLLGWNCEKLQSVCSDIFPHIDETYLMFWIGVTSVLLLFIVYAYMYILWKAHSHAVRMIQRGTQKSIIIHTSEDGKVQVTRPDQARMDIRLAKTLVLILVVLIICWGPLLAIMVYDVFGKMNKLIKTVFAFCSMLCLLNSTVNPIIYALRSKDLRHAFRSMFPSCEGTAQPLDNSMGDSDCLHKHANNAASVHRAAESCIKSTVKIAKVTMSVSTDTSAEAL
Data set [2] has as its target Cannabinoid receptor 2 (Homo sapiens, UniProt P34972). The data set is described as follows: Displacement of [3H]CP-55940 from human recombinant CB2 receptor expressed in HEK293 cells. It is filed as cell-based. Background: Loss of bound radioactivity is the signal in a displacement assay; it reports binding, not function.
The species named for data set [3] is Homo sapiens. The data set is described as follows: Selectivity for human CB2 over human CB1.
In data set [4] the test system is Mus musculus. The data set is described as follows: Effect on Swiss Albino mouse assessed as licking latency time at 0.06 mg/kg, po after 15 mins by hot plate test. It is filed as functional. Background: Hot-plate and tail-flick tests time the reaction to a heat stimulus.
In data set [5] the test system is Mus musculus. The data set is described as follows: Effect on Swiss Albino mouse assessed as licking latency time at 0.06 mg/kg, po after 30 mins by hot plate test. It is filed as functional.
In data set [6] the test system is Mus musculus. As to the kind of experiment: Effect on Swiss Albino mouse assessed as licking latency time at 0.06 mg/kg, po after 45 mins by hot plate test. It is filed as functional.
Data set [7] relates to Mus musculus. As to the kind of experiment: Antinociceptive activity in Swiss Albino mouse assessed as licking latency time at 10 mg/kg, po after 15 mins by hot plate test. It is filed as functional. Summed up:
(§1)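 Mice held at 22 ± 1 °C on a 12 h light/dark cycle and given oral doses in CMC vehicle. In the hot-plate test the container was kept at 52.5 ± 0.1 °C and the endpoint was licking of the fore or hind paws, timed before dosing and after it. Pretest scorers below 12 s or above 18 s were rejected. Cut-off 45 s. AM630 0.6 mg/kg po given simultaneously. Mean ± SEM, ANOVA with Fisher PLSD, P<0.05.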

The test system of data set [8] is Mus musculus. As to the kind of experiment: Antinociceptive activity in Swiss Albino mouse assessed as licking latency time at 10 mg/kg, po after 30 mins by hot plate test. It is filed as functional. Put shortly:
as §1

In data set [9] the test system is Mus musculus. The data set is described as follows: Antinociceptive activity in Swiss Albino mouse assessed as licking latency time at 10 mg/kg, po after 45 mins by hot plate test. It is filed as functional. Summed up:
as §1

In data set [10] the test system is Mus musculus. As to the kind of experiment: Antinociceptive activity in Swiss Albino mouse assessed as licking latency time at 30 mg/kg, po after 15 mins by hot plate test. It is filed as functional. Put shortly: as §1
Data set [11] deals with Mus musculus. The data set is described as follows: Antinociceptive activity in Swiss Albino mouse assessed as licking latency time at 30 mg/kg, po after 30 mins by hot plate test. It is filed as functional. Put shortly: as §1
In data set [12] the test system is Mus musculus. As to the kind of experiment: Antinociceptive activity in Swiss Albino mouse assessed as licking latency time at 30 mg/kg, po after 45 mins by hot plate test. It is filed as functional. Summed up: as §1
Data set [13] concerns Mus musculus. The data set is described as follows: Antinociceptive activity in Swiss Albino mouse assessed as licking latency time at 50 mg/kg, po after 15 mins by hot plate test. It is filed as functional. Summed up:
as §1

The test system of data set [14] is Mus musculus. The data set is described as follows: Antinociceptive activity in Swiss Albino mouse assessed as licking latency time at 50 mg/kg, po after 30 mins by hot plate test. It is filed as functional. Summed up:
as §1

The test system of data set [15] is Mus musculus. As to the kind of experiment: Antinociceptive activity in Swiss Albino mouse assessed as licking latency time at 50 mg/kg, po after 45 mins by hot plate test. It is filed as functional. Summed up:
as §1

The test system of data set [16] is Mus musculus. As to the kind of experiment: Antinociceptive activity in Swiss Albino mouse assessed as licking latency time at 50 mg/kg, po in presence of CB2 antagonist AM630 after 15 mins. It is filed as functional. Summed up:
as §1

Data set [17] concerns Mus musculus. The data set is described as follows: Antinociceptive activity in Swiss Albino mouse assessed as licking latency time at 50 mg/kg, po in presence of CB2 antagonist AM630 after 30 mins. It is filed as functional. Summed up: as §1
For data set [18], the system named is Mus musculus. The data set is described as follows: Antinociceptive activity in Swiss Albino mouse assessed as licking latency time at 50 mg/kg, po in presence of CB2 antagonist AM630 after 45 mins. It is filed as functional. Put shortly: as §1
Data set [19] concerns Mus musculus. The data set is described as follows: Effect on motor coordination in Swiss Albino mouse at 50 mg/kg, po after 15 mins by rotarod test. It is filed as organism-based. On the set-up: dose 50 mg/kg, route oral. To be noted: in vivo, 0.25 h. Summed up: (§2)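 Mice were dosed orally in CMC vehicle and tested on a rotarod with a 3 cm diameter non-slip rotating rod, counting falls before dosing and at 15, 30 and 45 min after. Pretest scorers below 3 or above 6 falls were rejected. Ten mice per group. Mean ± SEM, ANOVA with Fisher PLSD, P<0.05.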
On the technique in general: The rotarod test checks motor coordination on a turning rod.

Data set [20] relates to Mus musculus. The data set is described as follows: Effect on motor coordination in Swiss Albino mouse at 50 mg/kg, po after 30 mins by rotarod test. It is filed as organism-based. Also noted: dose 50 mg/kg, route oral. The note with it: in vivo, 0.5 h. Summed up:
as §2

Data set [21] deals with Mus musculus. The data set is described as follows: Effect on motor coordination in Swiss Albino mouse at 50 mg/kg, po after 45 mins by rotarod test. It is filed as organism-based. On the set-up: dose 50 mg/kg, route oral. To be noted: in vivo, 0.75 h. Put shortly: as §2

Cannabinoid receptor 2, sequence (P34972 whole entry): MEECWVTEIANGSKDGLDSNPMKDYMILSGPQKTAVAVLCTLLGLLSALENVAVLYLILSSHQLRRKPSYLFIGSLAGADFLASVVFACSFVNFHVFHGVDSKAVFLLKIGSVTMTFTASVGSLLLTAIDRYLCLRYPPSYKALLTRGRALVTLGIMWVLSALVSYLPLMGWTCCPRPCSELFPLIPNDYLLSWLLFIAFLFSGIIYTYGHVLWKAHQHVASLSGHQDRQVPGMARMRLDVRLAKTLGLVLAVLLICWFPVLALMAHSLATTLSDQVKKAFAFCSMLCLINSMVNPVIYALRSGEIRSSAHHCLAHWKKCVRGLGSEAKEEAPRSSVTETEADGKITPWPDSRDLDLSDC

As for `COc1ccc2c(=O)c(C(=O)NC3CCCCC3)cn(CCN3CCOCC3)c2c1`, the Ki in data set [1] was 2920 nM; in data set [2], 79 nM. Besides, in data set [3], the Ratio Ki is 37.

For `O=c1c2cn(Cc3ccccc3)c3cc(Cl)ccc3c-2nn1C1CCCCC1`, the figures for the Ki in [1] and in data set [2] were 560 nM and 1640 nM, respectively. For the same compound, the Ratio Ki in data set [3] amounted to 0.34.

As to `O=c1c2cn(CCN3CCOCC3)c3ccccc3c-2nn1-c1ccccc1`, the values for the Ki in data set [1] and in data set [2] were 2800 nM and 2280 nM, respectively. Moreover, the Ratio Ki in data set [3] was 1.2.

Consider `CN(C)c1ccc2c(=O)c(C(=O)NC3CCCCC3)cn(CCN3CCOCC3)c2n1`, for which the Ki in [1] is greater than 5600 nM; in [2], 94 nM.

Turning to `O=c1c2cn(Cc3ccccc3)c3ccccc3c-2nn1C1CCCCC1`, the inhibitory constant (Ki) was 620 nM in data set [1] and 790 nM in [2]. Moreover, in data set [3], the Ratio Ki turned out to be 0.78.

`COc1ccc2c(=O)c(C(=O)NC3CCCCC3)cn(Cc3ccccc3)c2c1`: the Ki in [2] is 79 nM.

In the case of `O=c1c2cn(CCN3CCOCC3)c3ccccc3c-2nn1C1CCCCC1`, the figures for the Ki in data set [1] and in [2] were greater than 5600 nM and greater than 7900 nM, respectively.

For `O=C(NC1CCCCCC1)c1cn(Cc2ccccc2)c2ccccc2c1=O`, the Ki in [1] worked out at 17 nM; in data set [2] it was 6.4 nM. For the same compound, the Ratio Ki in data set [3] came to 2.6.

Turning to `COc1ccc2c(=O)c(C(=O)NC3CCCCC3)cn(Cc3ccccc3)c2n1`, the figures for the inhibition constant (Ki) in [1] and in data set [2] were 560 nM and 11 nM, respectively. Besides, the Ratio Ki in data set [3] amounted to 51. Further, the Activity amounted to 16.6 s in [4]; 18 s in data set [5]; 16.3 s in data set [6]; 17.1 s in data set [7]; 18.5 s in data set [8]; 16.7 s in data set [9]. Moreover, the Activity in [10] was 16.6 s; in data set [11] it was 19.5 s; in [12], 17.4 s; in data set [13] it was 19.2 s; in data set [14] it was 22.5 s; in data set [15], 18.2 s. In addition, the Activity in data set [16] was 18.1 s; in data set [17], 19.2 s; in data set [18] it was 17.6 s; in data set [19] it was 0.7; in data set [20], 0.2; in [21] it was 0.2.

As for `O=C(NC1CCCCCC1)c1cn(CCN2CCOCC2)c2ccccc2c1=O`, the Ki in data set [1] came out at 290 nM; in data set [2], 28 nM. For the same compound, the Ratio Ki in data set [3] amounted to 10.3.

As for `CCCCC/C=C\C/C=C\C/C=C\C/C=C\CCCC(=O)NCCCl`, the Ki in data set [1] came to 5.3 nM; in data set [2], 95 nM. The Ratio Ki in data set [3] is 0.06.

On to `CCCCCCC(C)(C)c1cc(O)c2c(c1)OC(C)(C)[C@@H]1CC=C(CO)C[C@@H]21`, for which the Ki in data set [1] was determined as 0.18 nM.

For `Nc1ccc2c(=O)cc(C(=O)NC3CCCCC3)n(Cc3ccccc3)c2n1`, the Ki in data set [1] is 5600 nM; in data set [2], 7900 nM. Besides, the Ratio Ki in data set [3] is 0.71.

On to `COc1ccc(C(=O)c2c(C)n(CCN3CCOCC3)c3cc(I)ccc23)cc1`, for which the Ki in [2] came out at 36 nM.
